MC4R antag cAMP = human MC4R antagonism in cAMP assay; P32245; 360,000 compounds, 0.48% hits; inhibition, % at 6.5 µM; MC4R-expressing cells, MTII-stimulated cAMP, LANCE TR-FRET;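 active = inhibition above its plate's cutoff, the mean of tested wells on that plate plus 3 SD, cut at about 29% in these data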;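 note: 0% = Melanotan II alone and 100% = Melanotan II plus saturating MCL0020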
Target sequence (P32245 whole entry, looked up): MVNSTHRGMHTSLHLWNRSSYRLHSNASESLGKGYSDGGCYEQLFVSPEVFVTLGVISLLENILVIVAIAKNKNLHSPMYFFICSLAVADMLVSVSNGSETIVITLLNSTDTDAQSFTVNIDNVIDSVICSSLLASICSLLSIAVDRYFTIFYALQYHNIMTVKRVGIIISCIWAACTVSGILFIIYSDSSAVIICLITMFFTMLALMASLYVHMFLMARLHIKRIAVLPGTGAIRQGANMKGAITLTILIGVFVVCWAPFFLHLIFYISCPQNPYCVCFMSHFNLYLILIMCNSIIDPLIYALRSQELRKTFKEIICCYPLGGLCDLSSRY
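Material – human MC4R-expressing U2OS cells · Repeats – no replicates · Detection – TR-FRET with Eu-cAMP and labeled anti-cAMP, 671 nm · Times – compound 30 min, challenge 1 h, detection 1 h · Compound – single nominal compound dose of 6.5 µM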
MsrA inhibitor = inhibitors of bovine MsrA; purified bovine MsrA, absorbance read-out; inhibition, % at 15.5 µM; 360,000 compounds, 0.75% hits; in the data active = inhibition above about 4.5%;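 note: 0% = vehicle wells with enzyme and 100% = reference inhibitor wells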
bovine MsrA act = activates bovine MsrA enzyme | purified bovine MsrA, absorbance read-out | activation, % at 10.6 µM | 360,000 compounds, 0.3% hits | AID 602163; in the data active = activation above about 7.5%;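 note: 0% = vehicle and 100% = reference activator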
MC4R ag barr = agonists of human melanocortin 4 receptor (MC4R) beta-arrestin; U2OS MC4R beta-arrestin complementation, luminescence; percent of melanotan II response, DMSO zero; AID 540308; P32245; 360,000 compounds, 0.98% hits; activation, % at 8.9 µM;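 active = activation above a per-plate cutoff, the mean activation of sample wells on that plate plus 3 SD, cut at about 8% in these data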
U2OS cAMP counter = counter-screen for MC4R antagonists: nonselective cAMP signaling inhibitors; parental U2OS, forskolin cAMP, LANCE TR-FRET; inhibition, % at 6.5 µM; shares compounds with MC4R antag cAMP; 1,600 compounds, 26% hits; AID 602193;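 active = mean inhibition over triplicates above the low-control well mean plus 3 SD, set per campaign, cut at about 13% in these data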;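 note: signal is single emission at 671 nm which falls as cellular cAMP rises; 0% = forskolin-stimulated wells and 100% = buffer without forskolin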
MC4R antag conf = human MC4R cAMP antagonism confirmation; MC4R-expressing cells, MTII-stimulated cAMP, TR-FRET; 1,600 compounds, 27% hits; shares compounds with MC4R antag cAMP; inhibition, % at 6.5 µM; in the data active = inhibition above about 29%;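 note: 0% = agonist stimulated wells alone and 100% = agonist stimulated wells plus saturating reference antagonist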
Active calls of the source: *. Compounds with a hit are over-represented: about 2.3% of the library has one in this group of screens.

Results for O=C(NCC(=O)N1CCN(S(=O)(=O)/C=C/c2ccccc2)CC1)c1ccc(Cl)cc1 ?
MC4R antag cAMP: 31.1*; MsrA inhibitor: -0.4; bovine MsrA act: -1.5; MC4R ag barr: 3.7; U2OS cAMP counter: 0.5; MC4R antag conf: -6.6

What do the screens show for `O=[N+]([O-])c1ccc(C2CCCC/C2=N/OCc2ccc(F)cc2)c([N+](=O)[O-])c1` (stereo not drawn)?
MC4R antag cAMP: 16.2; MsrA inhibitor: 3.5; bovine MsrA act: -1.6; MC4R ag barr: -0.2

Results for CC(=O)Nc1cc(-c2cccc(C(=O)N(C)C)c2)cn2c(-c3cccc(C(=O)N(C)C)c3)cnc12 ?
MC4R antag cAMP: 16.6; MsrA inhibitor: 1.6; bovine MsrA act: 0.7; MC4R ag barr: 1.3

What do the screens show for `O=C1C2C3C=CC(C3)C2C(=O)N1c1cccc2cccnc12` (stereo not drawn)?
MC4R antag cAMP: 6.0; MsrA inhibitor: -0.7; bovine MsrA act: -4.7; MC4R ag barr: -1.4

What do the screens show for `O=C(Nc1ccccc1)Nc1ccccc1NS(=O)(=O)c1cccs1`?
MC4R antag cAMP: 30.0*; MsrA inhibitor: -1.4; bovine MsrA act: -1.3; MC4R ag barr: 0.7; U2OS cAMP counter: 0.6; MC4R antag conf: 8.0

How did O=C(CSc1nn(-c2ccccc2)c(=S)s1)Nn1cnnc1 do in these assays?
MC4R antag cAMP: -2.5; MsrA inhibitor: 2.0; bovine MsrA act: -14.4; MC4R ag barr: 0.1

Results for Cc1csc(N(C(=O)c2cccc(S(=O)(=O)N(C)C)c2)c2ccccc2)n1 ?
MC4R antag cAMP: 12.1; MsrA inhibitor: 0.0; bovine MsrA act: -4.7; MC4R ag barr: 0.2

How did CC(C)NC(=O)c1cc(C(=O)c2cc(Cl)ccc2O)coc1=N do in these assays?
MC4R antag cAMP: -3.3; MsrA inhibitor: 1.0; bovine MsrA act: -11.5; MC4R ag barr: -1.1

What do the screens show for `COC(=O)c1ccc(NS(=O)(=O)c2ccc3c(c2)oc(=O)n3C)cc1`?
MC4R antag cAMP: 1.2; MsrA inhibitor: 0.3; bovine MsrA act: -4.6; MC4R ag barr: 0.6

What do the screens show for `O=C(Nc1cc(C(F)(F)F)ccc1N1CCOCC1)c1c(F)c(F)c(F)c(F)c1F`?
MC4R antag cAMP: 29.5*; MsrA inhibitor: -0.2; bovine MsrA act: -12.6; MC4R ag barr: -1.4; U2OS cAMP counter: 15.7*; MC4R antag conf: 45.8*

What do the screens show for `O=C(/C=C/c1cccs1)Nc1nc(-c2ccccc2)cs1`?
MC4R antag cAMP: -3.6; MsrA inhibitor: 0.7; bovine MsrA act: -6.2; MC4R ag barr: -1.6

What do the screens show for `CCN(CC)c1ccc(C2=NNC(=O)CC2C)cc1[N+](=O)[O-]` (stereo not drawn)?
MC4R antag cAMP: -6.0; MsrA inhibitor: 2.8; bovine MsrA act: 3.4; MC4R ag barr: -1.4

Results for O=C(CN1C(=O)C2CC=CCC2C1=O)N1CCN(c2ccc([N+](=O)[O-])cc2)CC1 (stereo not drawn) ?
MC4R antag cAMP: 30.6*; MsrA inhibitor: 1.4; bovine MsrA act: -2.0; MC4R ag barr: 0.9; U2OS cAMP counter: -4.3; MC4R antag conf: -17.4

What do the screens show for `COc1cccc(C2CC(c3cccs3)=NN2C(=O)c2ccco2)c1O` (stereo not drawn)?
MC4R antag cAMP: 4.4; MsrA inhibitor: 2.1; bovine MsrA act: -4.7; MC4R ag barr: 0.0

How did COc1ccc(CN2CCC[C@]3(N[C@H](c4ccccc4)[C@@H]4C(=O)N(Cc5ccccc5)C(=O)[C@@H]43)C2=O)cc1 do in these assays?
MC4R antag cAMP: 29.4*; MsrA inhibitor: 0.3; bovine MsrA act: -1.0; MC4R ag barr: 1.2; U2OS cAMP counter: -3.4; MC4R antag conf: -2.6

Results for COc1ccc(CNC(=O)/C=C/c2ccc(OCCCF)cc2)cc1OC ?
MC4R antag cAMP: -0.7; MsrA inhibitor: 0.9; bovine MsrA act: -3.9; MC4R ag barr: -0.8

What do the screens show for `Cc1c(Br)c([N+](=O)[O-])nn1CC(=O)N1CCc2ccccc21`?
MC4R antag cAMP: 30.0*; MsrA inhibitor: -0.3; bovine MsrA act: -3.7; MC4R ag barr: 0.1; U2OS cAMP counter: -1.2; MC4R antag conf: 4.4

How did COc1ccc(/C=C2\C(=O)ON=C2c2ccccc2)cc1OC do in these assays?
MC4R antag cAMP: 31.0*; MsrA inhibitor: -1.5; bovine MsrA act: -2.9; MC4R ag barr: -0.8; U2OS cAMP counter: 2.3; MC4R antag conf: -4.1

What do the screens show for `Cc1ccc(/C=N/Nc2ccnc3cc(Cl)ccc23)c(C)c1`?
MC4R antag cAMP: 8.3; MsrA inhibitor: -1.7; bovine MsrA act: -0.8; MC4R ag barr: 4.3

Results for CC1(C)CC(=O)C(C(C2=C(O)CC(C)(C)CC2=O)c2cccs2)C(=O)C1 (stereo not drawn) ?
MC4R antag cAMP: 29.9*; bovine MsrA act: -0.6; MC4R ag barr: 0.8; U2OS cAMP counter: 11.9; MC4R antag conf: 21.3

What do the screens show for `CC(=O)Nc1cccc(-c2nnc(SCc3ccccc3C#N)n2C)c1`?
MC4R antag cAMP: 2.3; MsrA inhibitor: 0.8; bovine MsrA act: -1.8; MC4R ag barr: -1.6

What do the screens show for `C[C@]12CCC3C(CC[C@H]4CCCC[C@]34C)C1CC[C@@]2(O)CNCCO` (stereo partly drawn)?
MC4R antag cAMP: -0.3; MsrA inhibitor: -1.3; bovine MsrA act: -2.4; MC4R ag barr: -1.2

How did O=C1CCCN1c1ccc(S(=O)(=O)Nc2cccnc2)cc1 do in these assays?
MC4R antag cAMP: 28.9*; MsrA inhibitor: 3.1; bovine MsrA act: -0.3; MC4R ag barr: -2.2; U2OS cAMP counter: -1.3; MC4R antag conf: -5.5

What do the screens show for `CC1=Nn2c(nnc2-c2cc(-c3ccccc3)n[nH]2)SC1`?
MC4R antag cAMP: 12.6; MsrA inhibitor: -0.3; bovine MsrA act: -1.7; MC4R ag barr: 0.7

Results for Cc1cc(N2CCN(C)CC2)nc(=S)[nH]1 ?
MC4R antag cAMP: 29.0*; MsrA inhibitor: 0.4; bovine MsrA act: 1.6; MC4R ag barr: -1.5; U2OS cAMP counter: 0.4; MC4R antag conf: -4.3

What do the screens show for `CN1C(=O)C2(C(C#N)=C(N)N(c3cc(Cl)cc(Cl)c3)C3=C2C(=O)CCC3)c2ccccc21` (stereo not drawn)?
MC4R antag cAMP: 7.0; MsrA inhibitor: 1.0; bovine MsrA act: -1.3; MC4R ag barr: 0.8

Results for Cc1ccc(Cl)cc1N1CCN(S(=O)(=O)c2ccc3[nH]c(=O)c(=O)[nH]c3c2)CC1 ?
MC4R antag cAMP: -0.2; MsrA inhibitor: 0.9; bovine MsrA act: -9.2; MC4R ag barr: 1.4

How did CCC(=O)N(CC(=O)Nc1sc(C)c(C)c1C(N)=O)C1CCCC1 do in these assays?
MC4R antag cAMP: 29.4*; MsrA inhibitor: 0.5; bovine MsrA act: -0.4; MC4R ag barr: -1.0; U2OS cAMP counter: -3.3; MC4R antag conf: -17.5

Results for CC(=O)Nc1sc2c(c1C(c1ccc(F)cc1)N1CCOCC1)CCCC2 (stereo not drawn) ?
MC4R antag cAMP: 29.5*; MsrA inhibitor: 0.4; bovine MsrA act: -1.8; MC4R ag barr: 2.1; U2OS cAMP counter: 2.2; MC4R antag conf: 5.7

Results for O=C(O)c1sccc1NC(=O)c1c(Cl)cccc1Cl ?
MC4R antag cAMP: 3.5; MsrA inhibitor: -1.2; bovine MsrA act: -1.6; MC4R ag barr: -0.9

How did CSc1nnc(N2C(=O)C(O)=C(C(=O)c3ccc(C)o3)C2c2ccc(C)cc2)s1 (stereo not drawn) do in these assays?
MC4R antag cAMP: active; MsrA inhibitor: 1.5; bovine MsrA act: -4.7; MC4R ag barr: -3.2; U2OS cAMP counter: 52.0*; MC4R antag conf: 87.7*
